Source: ChEMBL document CHEMBL1127818, “Identification of L-tryptophan derivatives with potent and selective antagonist activity at the NK1 receptor” (J Med Chem, 1994)

How the values were obtained:
Substance-P receptor = Substance-P receptor (Homo sapiens, UniProt P25103); assay: Binding affinity towards cloned neurokinin 1 receptor, based on the displacement of [125I]-labeled substance P
Substance-K receptor = target: T1, Substance-K receptor (Homo sapiens, UniProt P21452); assay: Binding affinity to the NK2 receptor assayed by displacement of [125I]-Neurokinin A
T1 sequence (P21452 whole entry): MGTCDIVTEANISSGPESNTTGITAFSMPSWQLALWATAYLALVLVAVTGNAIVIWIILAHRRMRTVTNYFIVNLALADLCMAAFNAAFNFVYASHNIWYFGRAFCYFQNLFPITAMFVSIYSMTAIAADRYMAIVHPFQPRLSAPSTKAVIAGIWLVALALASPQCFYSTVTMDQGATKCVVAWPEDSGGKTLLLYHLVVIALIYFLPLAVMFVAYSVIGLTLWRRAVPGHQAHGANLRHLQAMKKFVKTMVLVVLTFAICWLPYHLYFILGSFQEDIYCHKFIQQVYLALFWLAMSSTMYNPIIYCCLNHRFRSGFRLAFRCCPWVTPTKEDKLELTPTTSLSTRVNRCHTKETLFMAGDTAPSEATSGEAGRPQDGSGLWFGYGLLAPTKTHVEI
In short: (§1)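 Cloned human NK2 or NK3 receptors stably expressed in CHO cells. Radioligand displacement with [125I]neurokinin A for NK2 and [125I]Bolton-Hunter labeled eledoisin for NK3; IC50 reported.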

Neuromedin-K receptor = target: T2, Neuromedin-K receptor (Homo sapiens, UniProt P29371); assay: Affinity to NK3 receptors assayed by displacement of [125I]-Bolton-Hunter labeled eledoisin radioligand; in short: as §1
T2 sequence (P29371 whole entry): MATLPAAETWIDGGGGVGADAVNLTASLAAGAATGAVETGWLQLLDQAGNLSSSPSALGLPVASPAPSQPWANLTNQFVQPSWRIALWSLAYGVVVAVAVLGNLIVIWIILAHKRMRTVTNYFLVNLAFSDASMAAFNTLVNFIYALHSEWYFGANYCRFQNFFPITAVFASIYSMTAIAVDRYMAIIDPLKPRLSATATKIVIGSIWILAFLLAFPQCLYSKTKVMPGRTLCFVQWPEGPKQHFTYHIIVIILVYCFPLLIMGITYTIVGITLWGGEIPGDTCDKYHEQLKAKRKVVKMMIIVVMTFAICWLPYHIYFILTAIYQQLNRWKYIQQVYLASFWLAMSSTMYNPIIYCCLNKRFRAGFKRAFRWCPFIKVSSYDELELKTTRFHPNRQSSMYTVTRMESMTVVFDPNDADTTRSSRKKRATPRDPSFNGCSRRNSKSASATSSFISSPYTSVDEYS

Cavia porcellus [1] = organism: Cavia porcellus; assay: animal or person; settings: po, read-out: Inhibition
Cavia porcellus [2] = organism: Cavia porcellus; assay: Inhibitory dose against substance P induced extravasation in the guinea pig; settings: read-out: ID50

Substance-P receptor, sequence (P25103 whole entry): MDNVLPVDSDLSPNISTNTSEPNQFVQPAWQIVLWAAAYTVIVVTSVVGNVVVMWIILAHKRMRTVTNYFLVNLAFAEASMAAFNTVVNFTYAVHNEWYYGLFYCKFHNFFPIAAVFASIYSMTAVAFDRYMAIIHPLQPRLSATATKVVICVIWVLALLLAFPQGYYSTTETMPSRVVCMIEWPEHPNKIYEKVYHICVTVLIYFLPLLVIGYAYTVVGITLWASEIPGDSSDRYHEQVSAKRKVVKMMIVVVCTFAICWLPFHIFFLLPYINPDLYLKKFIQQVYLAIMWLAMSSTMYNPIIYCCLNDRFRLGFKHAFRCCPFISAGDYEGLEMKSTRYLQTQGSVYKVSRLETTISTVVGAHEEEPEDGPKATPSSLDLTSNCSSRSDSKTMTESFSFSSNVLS

| IC50 (Substance-P receptor) [µM] | IC50 (Substance-K receptor) [µM] | IC50 (Neuromedin-K receptor) [µM] | SMILES | inhibition in vivo at 30 mg/kg (Cavia porcellus [1]) [%] | ED50 (Cavia porcellus [2]) [mg/kg] |
| --- | --- | --- | --- | --- | --- |
| 2.15 | > 5 | > 5 | O=C(N[C@@H](Cc1c[nH]c2ccccc12)C(=O)OCc1ccc(C(F)(F)F)cc1)c1ccccc1 |  |  |
|  | > 5 | > 5 | Cc1cc(C)cc(COC(=O)C(Cc2c[nH]c3ccccc23)NC(=O)c2ccccc2)c1 (single isomer, unassigned) |  |  |
|  | > 5 | > 5 | CC(=O)N[C@@H](Cc1c[nH]c2ccccc12)C(=O)OCc1cc(C(F)(F)F)cc(C(F)(F)F)c1 [L-732138] | 22 | 8 |
|  | > 5 | > 5 | COc1ccccc1COC(=O)[C@H](Cc1c[nH]c2ccccc12)NC(=O)OC(C)(C)C |  |  |
| 1.05 | > 5 | > 5 | O=C(N[C@@H](Cc1c[nH]c2ccccc12)C(=O)OCc1cccc(Cl)c1)c1ccccc1 |  |  |
| 0.062 | > 5 | > 5 | O=C(N[C@@H](Cc1c[nH]c2ccccc12)C(=O)OCc1cccc(C(F)(F)F)c1)c1ccccc1 |  |  |
| 0.008 | > 5 | > 5 | CC(=O)N[C@@H](Cc1csc2ccccc12)C(=O)OCc1cc(C(F)(F)F)cc(C(F)(F)F)c1 (racemic) [L-709400] |  |  |
| 5.5 | > 5 | > 5 | COc1ccc(COC(=O)[C@H](Cc2c[nH]c3ccccc23)NC(=O)c2ccccc2)cc1 |  |  |
|  | > 5 | > 5 | Cc1cc(C)cc(COC(=O)[C@H](Cc2c[nH]c3ccccc23)[N+](C)(C)C)c1 |  |  |
| 0.087 | > 5 | > 5 | COC(=O)N[C@@H](Cc1c[nH]c2ccccc12)C(=O)OCc1cc(C)cc(C)c1 |  |  |
| 0.197 | > 5 | > 5 | CC(=O)N[C@@H](Cc1n[nH]c2ccccc12)C(=O)OCc1cc(C(F)(F)F)cc(C(F)(F)F)c1 (racemic) |  |  |
| 0.022 | > 5 | > 5 | Cc1cc(C)cc(COC(=O)[C@H](Cc2c[nH]c3ccccc23)NC(=O)c2ccccc2)c1 |  |  |
|  | > 5 | > 5 | Cc1cc(C)cc(COC(=O)[C@@H](N)Cc2c[nH]c3ccccc23)c1 |  |  |
|  | > 5 | > 5 | O=C(N[C@@H](Cc1c[nH]c2ccccc12)C(=O)OCc1ccccc1Cl)c1ccccc1 |  |  |
| 0.0027 | > 5 | > 5 | O=C(N[C@@H](Cc1c[nH]c2ccccc12)C(=O)OCc1cc(C(F)(F)F)cc(C(F)(F)F)c1)c1ccccc1 |  |  |
| > 0.1 | > 5 | > 5 | COc1ccccc1COC(=O)[C@H](Cc1c[nH]c2ccccc12)NC(=O)c1ccccc1 |  |  |
| 0.103 | > 5 | > 5 | CNC(=O)N[C@@H](Cc1c[nH]c2ccccc12)C(=O)OCc1cc(C)cc(C)c1 |  |  |
| 0.138 | > 5 | > 5 | CC(=O)N[C@@H](Cc1ccc2ccccc2c1)C(=O)OCc1cc(C)cc(C)c1 |  |  |
| 0.153 | > 5 | > 5 | CC(=O)N[C@@H](Cc1cccc2ccccc12)C(=O)OCc1cc(C)cc(C)c1 |  |  |
| 0.243 | > 5 | > 5 | O=C(N[C@@H](Cc1c[nH]c2ccccc12)C(=O)OCc1ccc(Cl)cc1)c1ccccc1 |  |  |
| 0.183 | > 5 | > 5 | O=C(N[C@@H](Cc1c[nH]c2ccccc12)C(=O)OCc1ccccc1C(F)(F)F)c1ccccc1 |  |  |
|  | > 5 | > 5 | Cc1cc(C)cc(COC(=O)[C@H](Cc2c[nH]c3ccccc23)NC(=O)OC(C)(C)C)c1 |  |  |
|  | > 5 | > 5 | CC(C)(C)OC(=O)N[C@@H](Cc1c[nH]c2ccccc12)C(=O)OCc1ccccc1 |  |  |
|  | > 5 | > 5 | N[C@@H](Cc1c[nH]c2ccccc12)C(=O)OCc1ccccc1 |  |  |
|  | > 5 | > 5 | CC(=O)N[C@@H](Cc1c[nH]c2ccccc12)C(=O)OCc1cc(C)cc(C)c1 [L-708568] |  |  |
| 0.76 | > 5 | > 5 | COc1cccc(COC(=O)[C@H](Cc2c[nH]c3ccccc23)NC(=O)c2ccccc2)c1 |  |  |
| 0.03 | > 5 | > 5 | CC(=O)N[C@@H](Cc1ccc(Cl)c(Cl)c1)C(=O)OCc1cc(C)cc(C)c1 (racemic) |  |  |
| 0.433 | > 5 | > 5 | CC(=O)N[C@@H](Cc1ccccc1)C(=O)OCc1cc(C)cc(C)c1 |  |  |

| SMILES | IC50 (Substance-P receptor) [µM] | IC50 (Substance-K receptor) [µM] | IC50 (Neuromedin-K receptor) [µM] | inhibition in vivo at 30 mg/kg (Cavia porcellus [1]) [%] | ED50 (Cavia porcellus [2]) [mg/kg] |
| --- | --- | --- | --- | --- | --- |
| Cc1cc(C)cc(COC(=O)[C@H](Cc2c[nH]c3ccccc23)N(C)C)c1 |  | > 5 | > 5 |  |  |
| CCN[C@@H](Cc1c[nH]c2ccccc12)C(=O)OCc1ccccc1 |  | > 5 | > 5 |  |  |
